Tested on: Fibroblast
Assay: Multiplex assay against human fibroblast
Format: toxicity, cell-based
Method in brief: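 Phenotypes for tubulin, mitochondrial mass and membrane permeability are expressed as per cents of healthy-nucleus cells. Cells were stained live at seeding with Hoechst33342, BioTracker Green Microtubule Cytoskeleton Dye, MitoTracker Red and Annexin V Alexa Fluor 680, then imaged after compound addition on a CQ1 microscope at 37°C and 5% CO2. Machine-learning gating in CellPathfinder separated Hoechst high-intensity objects from normal cells, divided normal cells by nuclear state (healthy, pyknosed, fragmented) and divided pyknosed cells into mitotic or apoptotic.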

[1] = 12 h, 1 µM, compound concentration 1 uM, replicate 1
[2] = 12 h, 1 µM, compound concentration 1 uM, replicate 2
[3] = 12 h, 10 µM, compound concentration 10 uM, replicate 1
[4] = 12 h, 10 µM, compound concentration 10 uM, replicate 2
[5] = 24 h, 1 µM, compound concentration 1 uM, replicate 1
[6] = 24 h, 1 µM, compound concentration 1 uM, replicate 2
[7] = 24 h, 10 µM, compound concentration 10 uM, replicate 1
[8] = 24 h, 10 µM, compound concentration 10 uM, replicate 2
[9] = 48 h, 1 µM, compound concentration 1 uM, replicate 1
[10] = 48 h, 1 µM, compound concentration 1 uM, replicate 2
[11] = 48 h, 10 µM, compound concentration 10 uM, replicate 1
[12] = 48 h, 10 µM, compound concentration 10 uM, replicate 2

COc1ccccc1CN[C@H]1C2CCN(CC2)[C@H]1C(c1ccccc1)c1ccccc1 [CP-96345]
Population Apoptotic (%) [1]: 64% | Population Fragmented Nuclei (%) [1]: 25% | Population Healthy Nuclei (%) [1]: 43% | Population Hoechst High Intensity Objects (%) [1]: 13% | Population Membrane Permeable-Phenotype (%) [1]: 27% | Population Mitochondria Different-Phenotype (%) [1]: 9% | Population Mitotic Cells (%) [1]: 35% | Population Normal (%) [1]: 86% | Population Pyknosed Nuclei (%) [1]: 30% | Population Tubulin-Different-Phenotype (%) [1]: 52% | Total Cell Count [1]: 146 | Population Apoptotic (%) [2]: 66% | Population Fragmented Nuclei (%) [2]: 4% | Population Healthy Nuclei (%) [2]: 92% | Population Hoechst High Intensity Objects (%) [2]: 0% | Population Membrane Permeable-Phenotype (%) [2]: 4% | Population Mitochondria Different-Phenotype (%) [2]: 7% | Population Mitotic Cells (%) [2]: 33% | Population Normal (%) [2]: 100% | Population Pyknosed Nuclei (%) [2]: 3% | Population Tubulin-Different-Phenotype (%) [2]: 8% | Total Cell Count [2]: 90 | Population Apoptotic (%) [3]: 67% | Population Fragmented Nuclei (%) [3]: 29% | Population Healthy Nuclei (%) [3]: 45% | Population Hoechst High Intensity Objects (%) [3]: 13% | Population Membrane Permeable-Phenotype (%) [3]: 6% | Population Mitochondria Different-Phenotype (%) [3]: 44% | Population Mitotic Cells (%) [3]: 32% | Population Normal (%) [3]: 86% | Population Pyknosed Nuclei (%) [3]: 25% | Population Tubulin-Different-Phenotype (%) [3]: 84% | Total Cell Count [3]: 129 | Population Apoptotic (%) [4]: 50% | Population Fragmented Nuclei (%) [4]: 2% | Population Healthy Nuclei (%) [4]: 86% | Population Hoechst High Intensity Objects (%) [4]: 3% | Population Membrane Permeable-Phenotype (%) [4]: 1% | Population Mitochondria Different-Phenotype (%) [4]: 45% | Population Mitotic Cells (%) [4]: 50% | Population Normal (%) [4]: 96% | Population Pyknosed Nuclei (%) [4]: 10% | Population Tubulin-Different-Phenotype (%) [4]: 26% | Total Cell Count [4]: 77 | Population Apoptotic (%) [5]: 63% | Population Fragmented Nuclei (%) [5]: 26% | Population Healthy Nuclei (%) [5]: 49% | Population Hoechst High Intensity Objects (%) [5]: 15% | Population Membrane Permeable-Phenotype (%) [5]: 23% | Population Mitochondria Different-Phenotype (%) [5]: 8% | Population Mitotic Cells (%) [5]: 36% | Population Normal (%) [5]: 84% | Population Pyknosed Nuclei (%) [5]: 24% | Population Tubulin-Different-Phenotype (%) [5]: 41% | Total Cell Count [5]: 161 | Population Apoptotic (%) [6]: 54% | Population Fragmented Nuclei (%) [6]: 4% | Population Healthy Nuclei (%) [6]: 85% | Population Hoechst High Intensity Objects (%) [6]: 2% | Population Membrane Permeable-Phenotype (%) [6]: 1% | Population Mitochondria Different-Phenotype (%) [6]: 4% | Population Mitotic Cells (%) [6]: 45% | Population Normal (%) [6]: 97% | Population Pyknosed Nuclei (%) [6]: 9% | Population Tubulin-Different-Phenotype (%) [6]: 17% | Total Cell Count [6]: 114 | Population Apoptotic (%) [7]: 55% | Population Fragmented Nuclei (%) [7]: 41% | Population Healthy Nuclei (%) [7]: 43% | Population Hoechst High Intensity Objects (%) [7]: 22% | Population Membrane Permeable-Phenotype (%) [7]: 3% | Population Mitochondria Different-Phenotype (%) [7]: 41% | Population Mitotic Cells (%) [7]: 44% | Population Normal (%) [7]: 77% | Population Pyknosed Nuclei (%) [7]: 14% | Population Tubulin-Different-Phenotype (%) [7]: 86% | Total Cell Count [7]: 156 | Population Apoptotic (%) [8]: 40% | Population Fragmented Nuclei (%) [8]: 2% | Population Healthy Nuclei (%) [8]: 81% | Population Hoechst High Intensity Objects (%) [8]: 1% | Population Membrane Permeable-Phenotype (%) [8]: 2% | Population Mitochondria Different-Phenotype (%) [8]: 31% | Population Mitotic Cells (%) [8]: 60% | Population Normal (%) [8]: 98% | Population Pyknosed Nuclei (%) [8]: 16% | Population Tubulin-Different-Phenotype (%) [8]: 14% | Total Cell Count [8]: 92 | Population Apoptotic (%) [9]: 42% | Population Fragmented Nuclei (%) [9]: 30% | Population Healthy Nuclei (%) [9]: 60% | Population Hoechst High Intensity Objects (%) [9]: 14% | Population Membrane Permeable-Phenotype (%) [9]: 20% | Population Mitochondria Different-Phenotype (%) [9]: 3% | Population Mitotic Cells (%) [9]: 57% | Population Normal (%) [9]: 85% | Population Pyknosed Nuclei (%) [9]: 9% | Population Tubulin-Different-Phenotype (%) [9]: 29% | Total Cell Count [9]: 169 | Population Apoptotic (%) [10]: 50% | Population Fragmented Nuclei (%) [10]: 36% | Population Healthy Nuclei (%) [10]: 61% | Population Hoechst High Intensity Objects (%) [10]: 12% | Population Membrane Permeable-Phenotype (%) [10]: 25% | Population Mitochondria Different-Phenotype (%) [10]: 4% | Population Mitotic Cells (%) [10]: 50% | Population Normal (%) [10]: 87% | Population Pyknosed Nuclei (%) [10]: 2% | Population Tubulin-Different-Phenotype (%) [10]: 36% | Total Cell Count [10]: 82 | Population Apoptotic (%) [11]: 83% | Population Fragmented Nuclei (%) [11]: 36% | Population Healthy Nuclei (%) [11]: 58% | Population Hoechst High Intensity Objects (%) [11]: 25% | Population Membrane Permeable-Phenotype (%) [11]: 2% | Population Mitochondria Different-Phenotype (%) [11]: 36% | Population Mitotic Cells (%) [11]: 16% | Population Normal (%) [11]: 75% | Population Tubulin-Different-Phenotype (%) [11]: 61% | Total Cell Count [11]: 172 | Population Apoptotic (%) [12]: 25% | Population Fragmented Nuclei (%) [12]: 30% | Population Healthy Nuclei (%) [12]: 66% | Population Hoechst High Intensity Objects (%) [12]: 11% | Population Membrane Permeable-Phenotype (%) [12]: 24% | Population Mitochondria Different-Phenotype (%) [12]: 7% | Population Mitotic Cells (%) [12]: 75% | Population Normal (%) [12]: 88% | Population Pyknosed Nuclei (%) [12]: 4% | Population Tubulin-Different-Phenotype (%) [12]: 60% | Total Cell Count [12]: 113

Reference: ChEMBL document CHEMBL4689842, “EUbOPEN Chemogenomics Library wave 1” (2021)
